Source: ChEMBL document CHEMBL1136605, “Synthesis and biological activities of novel beta-carbolines as PDE5 inhibitors” (Bioorg Med Chem Lett, 2003)
pIC50, pKi: −log10 of the molar value.

How the values were obtained:
[1] = biological target: T1, cGMP-specific 3',5'-cyclic phosphodiesterase (Homo sapiens, UniProt O76074); assay: Inhibitory activity against PDE5 from human corpus cavernosum
Homo sapiens = species on record: Homo sapiens; assay: Relative inhibition of PDE6 from human retinal cone and PDE5 from human corpus cavernosum
In short: (§1)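 Ratio of inhibition of a second human PDE to that of PDE5 from corpus cavernosum. PDE2 was from corpus cavernosum and PDE6 from retinal cone. Compounds were diluted in DMSO to 2% DMSO final. Ki was determined for each enzyme.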

[2] = biological target: Phosphodiesterase 2 and 5 (PDE2 and PDE5) (Homo sapiens) (UniProt O76074+O00408); assay: Relative inhibition of PDE2 and PDE5 from human corpus cavernosum; assay type: protein assay; in short: as §1
Canis familiaris = assay: In vivo increased intracavernosal pressure in dogs after intravenous dose; assay type: functional, Canis lupus familiaris
In short: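 Ascending intravenous doses given at 40-min intervals after control responses were established. Intracavernosal pressure (ICP) was evoked 15 min after each dose by pelvic nerve electrical stimulation at the same setting. Effect was taken as the ICP area under the curve at each stimulation minus the control-response AUC.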

[3] = biological target: T1, cGMP-specific 3',5'-cyclic phosphodiesterase; assay: Inhibition of PDE5 (Phosphodiesterase) from human corpus cavernosum
In short: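 Enzyme was PDE5 from human corpus cavernosum. Compounds were serially diluted in 100% DMSO and added to assay buffer at 2% DMSO final. […] Ki was derived, with IC50 instead for a few compounds. Values are means of three experiments.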

Compound	pKi [1]	other results
CC(=O)Nc1cccc(-c2ccc(C(=O)N3CCc4c([nH]c5ccccc45)C3c3ccc4c(c3)OCO4)o2)c1 (stereo not given)	7.30	
COc1ccc(-c2cnc(N3CC(=O)c4c([nH]c5ccccc45)C3c3ccc4c(c3)OCO4)nc2)cc1OC (stereo not given)		Selectivity (Homo sapiens): 4; Selectivity [2]: 23000
Cc1ncc(-c2cnc(N3CCc4c([nH]c5ccccc45)C3c3ccc4c(c3)CCO4)nc2)n1C (stereo not given)		Selectivity (Homo sapiens): 187; Selectivity [2]: > 4000
COc1ccc(-c2cnc(N3CC(=O)c4c([nH]c5ccccc45)C3c3ccc4c(c3)OCO4)nc2)cc1 (stereo not given)	7.74	ED50 (Canis familiaris): 0.173 mg/kg
O=C(O)CCCC(=O)Nc1ccc(-c2ccc(C(=O)N3CCc4c([nH]c5ccccc45)C3c3ccc4c(c3)OCO4)o2)cc1 (stereo not given)		pIC50 [3]: 7.00
O=C(c1ccc(-c2ccccc2[N+](=O)[O-])o1)N1CCc2c([nH]c3ccccc23)C1c1ccc2c(c1)OCO2 (stereo not given)	6.66	
O=C(c1ccc(-c2cccc([N+](=O)[O-])c2)o1)N1CCc2c([nH]c3ccccc23)C1c1ccc2c(c1)OCO2 (stereo not given)	6.89	
Nc1cccc(-c2ccc(C(=O)N3CCc4c([nH]c5ccccc45)C3c3ccc4c(c3)OCO4)o2)c1 (stereo not given)	6.75	
O=C(O)CCCC(=O)Nc1cccc(-c2ccc(C(=O)N3CCc4c([nH]c5ccccc45)C3c3ccc4c(c3)OCO4)o2)c1 (stereo not given)		pIC50 [3]: 7.02
O=C(c1ccc(-c2ccc([N+](=O)[O-])cc2)o1)N1CCc2c([nH]c3ccccc23)C1c1ccc2c(c1)OCO2 (stereo not given)	7.11	
FC(F)(F)c1cccc(-c2ccc(CN3CCc4c([nH]c5ccccc45)C3c3ccc4c(c3)OCO4)o2)c1 (stereo not given)	6.07	
O=C(c1ccc(-c2cccc(C(F)(F)F)c2)o1)N1CCc2c([nH]c3ccccc23)C1c1ccc2c(c1)OCO2 (stereo not given)	6.90	
CCCc1nn(C)c2c(=O)[nH]c(-c3cc(S(=O)(=O)N4CCN(C)CC4)ccc3OCC)nc12		ED50 (Canis familiaris): 0.0051 mg/kg
Nc1ccc(-c2ccc(C(=O)N3CCc4c([nH]c5ccccc45)C3c3ccc4c(c3)OCO4)o2)cc1 (stereo not given)	6.91	
COc1ccc(-c2cnc(N3CC(O)c4c([nH]c5ccccc45)C3c3ccc4c(c3)OCO4)nc2)cc1OC (stereo not given)	< 7.00	
CN1CCN(C(=O)c2ccc(-c3ccc(C(=O)N4CCc5c([nH]c6ccccc56)C4c4ccc5c(c4)CCO5)o3)cc2)CC1 (stereo not given)	8.09	Selectivity (Homo sapiens): 119; Selectivity [2]: > 10000
O=C(c1ccc(-c2ccc(Cl)cc2[N+](=O)[O-])o1)N1CCc2c([nH]c3ccccc23)[C@@H]1c1ccc2c(c1)OCO2		pIC50 [3]: < 5.00
O=C(c1ccc(-c2ccc(Cl)cc2[N+](=O)[O-])o1)N1CCc2c([nH]c3ccccc23)[C@H]1c1ccc2c(c1)OCO2		pIC50 [3]: 7.17
CC(=O)Nc1ccc(-c2ccc(C(=O)N3CCc4c([nH]c5ccccc45)C3c3ccc4c(c3)OCO4)o2)cc1 (stereo not given)	7.19	
O=C(c1ccc(-c2ccccn2)o1)N1CCc2c([nH]c3ccccc23)C1c1ccc2c(c1)CCO2 (stereo not given)	7.49	Selectivity (Homo sapiens): 32; Selectivity [2]: 308
O=C(c1ccc(-c2ccc(Cl)cc2[N+](=O)[O-])o1)N1CCc2c([nH]c3ccccc23)C1c1ccc2c(c1)OCO2 (stereo not given)		pIC50 [3]: 6.98
O=C(c1ccc(-c2ccccc2)o1)N1CCc2c([nH]c3ccccc23)C1c1ccc2c(c1)OCO2 (stereo not given)		pIC50 [3]: 6.12
O=C(c1ccc(-c2cccc([N+](=O)[O-])c2)o1)N1CCc2c(sc3ccccc23)C1c1ccc2c(c1)OCO2 (stereo not given)	< 5.30	
CS(=O)(=O)c1ccc(-c2cnc(N3CCc4c([nH]c5ccccc45)C3c3ccc4c(c3)OCO4)nc2)c([N+](=O)[O-])c1 (stereo not given)	6.88	

Second part, led by results:

pKi [1]	Compound	other results
6.61	COc1ccc(-c2cnc(N3CCc4c([nH]c5ccccc45)C3c3ccc4c(c3)OCO4)nc2)cc1 (stereo in doubt; 15a)	
6.90	Clc1ccc(-c2cnc(N3CCc4c([nH]c5ccccc45)C3c3ccc4c(c3)OCO4)nc2)cc1 (stereo not given)	
< 6.00	c1ccc2c3c([nH]c2c1)C(c1ccc2c(c1)CCO2)N(c1ncc(-c2ccc(OCCN4CCCC4)cc2)cn1)CC3 (stereo not given)	
6.27	Cc1ccc(-c2cnc(N3CCc4c([nH]c5ccccc45)C3c3ccc4c(c3)OCO4)nc2)cc1 (stereo not given)	
6.72	COc1ccc(-c2cnc(N3CCc4c([nH]c5ccccc45)C3c3ccc4c(c3)CCO4)nc2)cc1 (stereo in doubt; 8f)	
6.81	Oc1ccc(-c2cnc(N3CCc4c([nH]c5ccccc45)C3c3ccc4c(c3)CCO4)nc2)cc1 (stereo not given)	
< 5.00	COc1ccc(-c2cnc(N3CCc4c([nH]c5ccccc45)C3c3ccc(OC)c(OC)c3)nc2)cc1 (stereo not given)	
6.61	COc1ccc(-c2cnc(N3CCc4c([nH]c5ccccc45)C3c3ccc4c(c3)OCO4)nc2)cc1 (stereo in doubt; 8a)	
6.73	COc1ccc(-c2cnc(N3CCc4c([nH]c5ccccc45)C3c3ccc4c(c3)CCO4)nc2)cc1 (stereo in doubt; 15f)	
